Apaf-1 inh: human Apaf-1 inhibition. O14727. reconstituted apoptosome caspase-3 activity, DEVD-Rh110 fluorescence. AID 489030. inhibition, % at 20 µM. 330,000 compounds, 0.71% hits; active = inhibition of at least 40% at 20 µM;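 also: plate controls were DMSO wells for no effect and DEVD-CHO caspase inhibitor wells for full effect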
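Material: reconstituted apoptosome with Apaf-1, cytochrome c, caspase-9, procaspase-3, dATP / Buffer or medium: pH 7.5 Hepes buffer with CHAPS, BSA, DTT / Also added: cytochrome c with DEVD-Rh110 / Schedule: compound with Apaf-1, dATP, procaspase-3 30 min, then 50 min reaction, room temperature / Technique: rhodamine 110 fluorescence at Ex 480/Em 540 nm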
PREPL inhibitor: inhibitors of human prolyl oligopeptidase-like enzyme PREPL | 320,000 compounds, 0.68% hits | inhibition, % at 5.96 µM | recombinant PREPL, fluorescence polarization activity-based probe | Q4J6C6; in the data active = inhibition above about 43%;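 also: 0% = enzyme with DMSO and 100% = wells lacking enzyme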
pPAFAH inh: inhibitors of human plasma PAF acetylhydrolase (pPAFAH); Q13093; recombinant pPAFAH, FP-rhodamine probe fluorescence polarization; inhibition, % at 3.39 µM; 330,000 compounds, 1.5% hits; AID 463082;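 active = inhibition above the mean inhibition across the screen plus 3 SD, cut at about 25% in these data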;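 also: inhibitors block binding of the rhodamine activity-based probe so polarization drops; 0% = enzyme with DMSO and 100% = wells lacking pPAFAH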
PAFAH1B3 FP inh: blocks human PAF acetylhydrolase 1B catalytic subunit 3; 340,000 compounds, 0.28% hits; inhibition, % at 3.39 µM; recombinant PAFAH1B3, FP-rhodamine probe, fluorescence polarization; AID 492972;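 active = inhibition above the screen-wide average of all tested compounds plus 3 SD, cut at about 25% in these data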;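 also: 0% = enzyme with DMSO only and 100% = wells lacking PAFAH1B3 protein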
Target sequence (Q15102 whole entry, looked up): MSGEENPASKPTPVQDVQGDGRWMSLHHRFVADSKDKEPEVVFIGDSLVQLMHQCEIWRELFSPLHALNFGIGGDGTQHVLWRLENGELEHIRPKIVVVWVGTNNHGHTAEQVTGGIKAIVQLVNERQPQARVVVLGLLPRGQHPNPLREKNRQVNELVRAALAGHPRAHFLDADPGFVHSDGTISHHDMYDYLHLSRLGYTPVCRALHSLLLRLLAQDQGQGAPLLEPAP
PAFAH2 FP inh: PAFAH2 (human) inhibition; Q99487; recombinant PAFAH2, FP-rhodamine activity probe, fluorescence polarization; inhibition, % at 3.39 µM; 340,000 compounds, 0.99% hits; AID 492956;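 active = inhibition above the mean over all tested compounds plus 3 SD, cut at about 30% in these data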;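 also: inhibitors block probe labeling of enzyme so polarization drops; 0% = enzyme with DMSO and 100% = wells lacking PAFAH2 protein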
PAFAH1B2 inh: PAFAH1B2 (human) inhibition; inhibition, % at 3.39 µM; recombinant PAFAH1B2, FP-rhodamine activity probe, fluorescence polarization; 340,000 compounds, 1.2% hits;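 active = inhibition above the mean of all tested compounds plus 3 SD, cut at about 24% in these data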;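 also: 0% = enzyme with DMSO and 100% = wells lacking PAFAH1B2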
Target sequence (P68402 whole entry, looked up): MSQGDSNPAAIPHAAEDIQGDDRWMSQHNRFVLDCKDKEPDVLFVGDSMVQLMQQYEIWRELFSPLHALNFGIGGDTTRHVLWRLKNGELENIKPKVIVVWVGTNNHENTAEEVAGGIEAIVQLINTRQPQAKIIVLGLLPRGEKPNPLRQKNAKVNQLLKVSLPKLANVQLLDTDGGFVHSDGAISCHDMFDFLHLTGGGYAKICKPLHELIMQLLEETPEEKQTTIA
The depositor's hits bear a star; . = not tested or not shown. Hits are enriched below; roughly 3.5% of the tested compounds scored in any of these assays.

SMILES	Apaf-1 inh	PREPL inhibitor	pPAFAH inh	PAFAH1B3 FP inh	PAFAH2 FP inh	PAFAH1B2 inh
COC(=O)C1CN(C(=O)c2ccc(OC(F)F)cc2)c2ccccc2O1 (centres undefined)	15	2	-2	3	-5	0
Cn1c(CO)cnc1-c1ccccc1	6	-5	4	10	3	-3
CCN1CC=C2C(C#N)=C(N)C(C#N)(C#N)C(CCc3ccccc3)C2C1 (centres undefined)	8	15	25*	2	2	26*
CCOc1ccccc1NC(=O)CSc1nc2c(c(=O)n(C)c(=O)n2C)n1C	5	-3	6	1	0	-2
CCOC(=O)c1c(C)nn(-c2ccc(NC(=O)CSCC(=O)O)cc2)c1C	-7	-3	-4	7	5	-6
CN1CCN(Cc2cc(COCc3ccccc3)c3cccnc3c2O)CC1	5	47*	9	12	11	-1
O=C(N/N=C/c1cn(Cc2cccc(F)c2)c2ccccc12)c1cc(O)cc(O)c1	1	.	.	44*	8	26*
O=C(CCn1c(=O)[nH]c2ccccc2c1=O)N1CCN(c2ccc(Cl)cc2)CC1	10	15	-6	0	1	7
CC(=O)Nc1cccc(Oc2cc(C#N)c(C#N)cc2N2CCCCCC2)c1	14	0	0	-7	-13	0
O=C(N/N=C\c1c(O)ccc2ccccc12)c1ccc(O)cc1	14	12	26*	41*	-14	21
Cc1ccc(S(=O)(=O)Nc2nc(C)c(C(=O)NNS(=O)(=O)c3ccccc3)s2)cc1	-11	8	7	9	12	29*
Cc1ccc(OC(=O)Nc2ccccc2)cc1	-12	-1	7	4	2	-2
CC1CCN(S(=O)(=O)c2cccc(C(=O)Nc3nncs3)c2)CC1	0	1	-2	6	5	26*
CC(C)(C)c1ccc(C(=O)NCCC(=O)NNC(=O)COc2ccccc2F)cc1	21	21	2	4	-8	25*
O=C(CSc1nccc(-c2cccs2)n1)Nc1ccc(Cl)cc1	5	-38	-2	12	-12	5
CC(NC(=O)CSc1ncccc1C(=O)O)C1CC2CCC1C2 (centres undefined)	-18	3	3	0	8	29*
CCN(CC)CCNC(=O)c1ccc2c(c1NCCO)C(=O)c1ccccc1C2=O	54*	37	-3	.	.	.
COCCCNC(=O)c1cc(S(=O)(=O)NCCCN2CCCC2=O)ccc1Cl	-6	13	-2	3	9	3
COc1cc(/C=N/N2CCCCC2)cc([N+](=O)[O-])c1O	3	1	28*	11	6	-1
COc1ccc(/C=N/NC(=O)c2ccco2)cc1OCc1ccccc1	18	5	2	7	-5	-2
O=C(CSc1nnc(CCc2ccccc2)n1-c1ccc(Cl)cc1)NCc1ccccc1	24	19	35*	5	5	9
Cc1ccccc1Cn1nc(C)c(NC(=O)/C=C/c2cnn(C)c2)c1C	2	-2	2	2	-4	5
O=C(COC(=O)CCNS(=O)(=O)c1ccc(Cl)cc1)NCc1ccco1	-6	-11	27*	2	3	14
COc1ccc(C)c2sc(N(CCCN(C)C)C(=O)c3ccc(S(=O)(=O)N4CCc5ccccc5C4)cc3)nc12	.	17	-1	3	4	4
NC(=O)C1(N2CCCCC2)CCN(C(=S)NC2CCCC2)CC1	2	17	-1	3	-8	0
SMILES	Apaf-1 inh	PREPL inhibitor	pPAFAH inh	PAFAH1B3 FP inh	PAFAH2 FP inh	PAFAH1B2 inh
Cc1cccc(NS(=O)(=O)c2csc(C(N)=O)c2)c1	3	7	2	9	-3	3
CC(C)(C)SCCNS(=O)(=O)c1ccccc1	3	11	19	-1	9	13
Cc1ccc(CNC(=O)CO/N=C/c2ccc(C(C)(C)C)cc2)cc1	21	3	7	3	-6	29*
CC(=O)c1ccccc1OCCn1nnc(-c2ccc(C)cc2)n1	20	-31	2	-1	4	1
COc1ccc(S(=O)(=O)N2CCN(CCOc3ccc(Br)cc3)CC2)cc1OC	17	11	1	12	6	3
O=C(CCC(=O)c1cccs1)NCCc1ccc(F)cc1	1	-2	10	5	7	7
CC(=O)C[C@@H](O)CC(=O)[C@@H]1OC(=O)CCCCCCCCc2ccccc21	9	7	3	-11	-3	28*
COc1cccc(C2=CC(c3ccc(N(C)C)cc3)n3ncnc3N2)c1 (centres undefined)	21	63*	1	.	.	.
O=C1c2ccc(-c3ccc(Cl)c(C(F)(F)F)c3)cc2S(=O)(=O)c2cccc(C(=O)N3CCN(c4ccc(Cl)cn4)CC3)c21	7	15	15	12	6	9
Cc1ccccc1C(=O)Nc1nnc(-c2cccnc2)o1	-26	3	5	9	-1	-1
O=C(/C=C/c1ccco1)NC(=S)Nc1ccc(O)c(-c2nc3ccccc3s2)c1	16	6	25*	-1	13	-3
N#CC1(NC(=O)COC(=O)c2cc(O)c3ccccc3c2O)CCCCC1	73*	19	13	50*	21	16
COc1ccc(Nc2nc(-c3sc(C)nc3C)cs2)c(OC)c1	4	27	27*	-5	9	6
CCN(CC)CCCNC(=O)Cn1nc([N+](=O)[O-])c(Cl)c1C	-5	2	2	1	0	2
Cc1ccc(NC(=S)NCc2ccc3c(c2)OCO3)cc1C	6	-28	4	2	-3	0
O=S(=O)(c1ccc(F)cc1)N1CCN(CCc2ccccc2)CC1	-1	-13	-7	-1	-4	5
Cc1ccc(NS(=O)(=O)c2cccc(C(=O)NCC3CCCO3)c2)cc1 (centres undefined)	6	-7	31*	3	0	2
O=C(CCNC(=O)c1ccco1)NNC(=O)c1ccc(Br)cc1	.	.	.	5	5	-1
CCC1(C)NC(=O)N(CC(=O)N2CCC(Cc3ccccc3)CC2)C1=O (centres undefined)	58*	1	2	6	-2	8
COc1ccccc1-c1n[nH]c(=S)n1-c1ccccc1	5	11	3	-1	7	25*
c1csc(C2Nc3cccc4cccc(c34)N2)c1	18	9	10	30*	-1	11

Assay outcomes from PubChem.
